Reference: ChEMBL document CHEMBL1127371, “Acyl CoA:cholesterol acyltransferase (ACAT) inhibitors: synthesis and structure-activity relationship studies of a new series of trisubstituted imidazoles” (J Med Chem, 1994)
pIC50: −log10 of the molar value. Values joined by “and” are separate entries in the source; they are usually repeats but may differ in a detail not shown here. Equal values may be shown once.

Assays:
[1] = target: T1, Sterol O-acyltransferase 1 (Rattus norvegicus, UniProt O70536); test: In vitro inhibition of Acyl coenzyme A:cholesterol acyltransferase in rat hepatic microsomes; set-up: species or system Liver
T1 sequence (O70536 whole entry): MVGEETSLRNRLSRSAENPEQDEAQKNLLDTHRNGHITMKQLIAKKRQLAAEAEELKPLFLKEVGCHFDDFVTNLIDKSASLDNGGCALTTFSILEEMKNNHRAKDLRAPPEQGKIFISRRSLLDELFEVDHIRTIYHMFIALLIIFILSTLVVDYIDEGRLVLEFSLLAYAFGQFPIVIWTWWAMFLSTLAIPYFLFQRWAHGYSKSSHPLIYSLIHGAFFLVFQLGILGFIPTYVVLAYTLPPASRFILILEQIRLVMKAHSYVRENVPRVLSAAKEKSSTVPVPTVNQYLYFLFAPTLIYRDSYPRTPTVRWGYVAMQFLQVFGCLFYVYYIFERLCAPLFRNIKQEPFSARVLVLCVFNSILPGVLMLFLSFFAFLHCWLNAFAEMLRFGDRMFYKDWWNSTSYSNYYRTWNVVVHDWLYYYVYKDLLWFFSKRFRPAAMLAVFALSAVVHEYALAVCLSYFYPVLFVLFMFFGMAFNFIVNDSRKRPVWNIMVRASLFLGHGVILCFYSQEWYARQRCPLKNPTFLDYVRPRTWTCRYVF
Procedure, shortened: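 Rat hepatic microsomes were incubated with labelled oleoyl-CoA, and formation of labelled cholesterol oleate was measured (pmol/min/mg). Assays were run in duplicate with at least four inhibitor concentrations bracketing the IC50.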

Cricetinae gen. sp. = test: Tested anti-hypercholesterolaemic value(AHV) is the ratio of observed reduction in serum cholesterol to difference between control and baseline levels x100 at 10 mg/kg/day dose; assay type: functional
Mesocricetus auratus [2] = species on record: Mesocricetus auratus; test: Evaluated for Syrian hamsters fed with a 0.8% cholesterol-supplemented chow diet for 7 days
Mesocricetus auratus [3] = species on record: Mesocricetus auratus; test: Evaluated for Syrian hamsters fed with a 2.5% cholesterol-supplemented chow diet for 3 days
Mesocricetus auratus [4] = species on record: Mesocricetus auratus; test: Evaluated for Syrian hamsters fed with 2.5% cholesterol-supplemented chow diet for 3 days
Mesocricetus auratus [5] = species on record: Mesocricetus auratus; test: Evaluated for Syrian hamsters fed with 0.8% cholesterol-supplemented chow diet for 7 days

| SMILES | pIC50 [1] | further results |
| --- | --- | --- |
| CCCCCCCN(CCCCCSc1nc(-c2ccccc2)c(-c2ccccc2)[nH]1)C(=O)C(C)C | 7.00 |  |
| CCCCCCCN(CCCCCSc1nc(-c2ccccc2)c(-c2ccccc2)[nH]1)C(=O)NC1CCCCC1 | 8.00 |  |
| CCCCCCCN(CCCCCS(=O)(=O)c1nc(-c2ccccc2)c(-c2ccccc2)[nH]1)C(=O)Nc1ccc(F)cc1F | 7.80 | AHV (Cricetinae gen. sp.): 30%; Serum cholesterol (Mesocricetus auratus [2]): 318 mg % |
| CCCCCCCN(CCCCCSc1nc(-c2ccccc2)c(-c2ccccc2)[nH]1)C(=O)Oc1ccccc1 | 7.70 |  |
| CCCCCCCN(CCCCCSc1nc(-c2ccccc2)c(-c2ccccc2)[nH]1)C(=O)Nc1ccccc1 | 7.64 |  |
| CCCCCCCN(CCCCCSc1nc(-c2ccccc2)c(-c2ccccc2)[nH]1)C(=O)Cc1ccc(F)cc1F | 7.60 |  |
| CCCCCCCCNC(=O)N(CCCCCSc1nc(-c2ccccc2)c(-c2ccccc2)[nH]1)c1c(F)cc(F)cc1F | 7.70 |  |
| CCCCCCCN(CCCCCSc1nc(-c2ccccc2)c(-c2ccccc2)[nH]1)C(=O)Cc1ccc(-c2ccccc2)cc1 | 6.80 |  |
| CCCCCCCN(CCCCCSc1nc(-c2ccccc2)c(-c2ccccc2)[nH]1)C(=O)OCCC | 7.47 |  |
| CCCCCCCN(CCCCCSc1nc(-c2ccccc2)c(-c2ccccc2)[nH]1)C(=O)CCC | 7.52 | AHV (Cricetinae gen. sp.): 43%; Serum cholesterol (Mesocricetus auratus [2]): 245 mg % |
| CCCCCCCN(CCCCCSc1nc(-c2ccccc2)c(-c2ccccc2)[nH]1)C(=O)Nc1ccc([N+](=O)[O-])cc1 | 7.10 | AHV (Cricetinae gen. sp.): 38%; Serum cholesterol (Mesocricetus auratus [2]): 277 mg % |
| CCCCCCCN(CCCCCSc1nc(-c2ccccc2)c(-c2ccccc2)n1-c1ccccc1)C(=O)Nc1ccc(F)cc1F | < 4.30 |  |
| CCCCCCCN(CCCCCSc1ncc(-c2ccccc2)n1-c1ccccc1)C(=O)Nc1ccc(F)cc1F | 5.14 |  |
| CCCCCCCN(Cc1cccc(CSc2nc(-c3ccccc3)c(-c3ccccc3)[nH]2)c1)C(=O)Nc1ccc(F)cc1F | 7.52 |  |
| CCCCCCCCNC(=O)N(CCCCCSc1nc(-c2ccccc2)c(-c2ccccc2)[nH]1)c1ccccc1 | 8.00 | Serum cholesterol (Mesocricetus auratus [3]): 268 mg % |
| O=C(Nc1ccc(F)cc1F)N(CCCCCSc1nc(-c2ccccc2)c(-c2ccccc2)[nH]1)Cc1ccccc1 | 6.70 |  |
| CCCCCCCN(CCCCCSc1nc(-c2ccccc2)c(-c2ccccc2)[nH]1)C(=O)Nc1c(F)cc(F)cc1F | 7.80 | Serum cholesterol (Mesocricetus auratus [3]): 218 mg %; AHV (Cricetinae gen. sp.): 51% |
| CCCCCCCN(CCCCCSc1nc(-c2ccccc2)c(-c2ccccc2)[nH]1)C(=O)CC1CCCCC1 | 7.52 |  |
| CCCCCCCN(CCCCCSc1nc(-c2ccccc2)c(-c2ccccc2)[nH]1)C(=O)OC1CCCCC1 | 7.30 |  |
| O=C(NCCCCCSc1nc(-c2ccccc2)c(-c2ccccc2)[nH]1)Nc1ccc(F)cc1F | 6.40 |  |
| CCCN(CCCCCSc1nc(-c2ccccc2)c(-c2ccccc2)[nH]1)C(=O)Nc1ccc(F)cc1F | 7.52 |  |
| CCCCCCCN(CCCCCSc1ncc[nH]1)C(=O)Nc1ccc(F)cc1F | 5.54 |  |
| CCCCCCCCNC(=O)N(CCCCCSc1nc(-c2ccccc2)c(-c2ccccc2)[nH]1)c1ccc(F)cc1F | 7.40 |  |
| CCCCCCCN(CCCCCSc1nc(-c2ccccc2)c(-c2ccccc2)[nH]1)C(N)=O | 6.04 |  |
| CCCCCCCN(CCCCCSc1nc(-c2ccccc2)c(-c2ccccc2)[nH]1)C(=O)NC | 7.40 |  |
| CCCCCCCN(CCCCCSc1nc(-c2ccccc2)c(-c2ccccc2)[nH]1)C(=O)Nc1ccc(-c2ccccc2)cc1 | 7.15 |  |

| SMILES | pIC50 [1] | further results |
| --- | --- | --- |
| O=C(Nc1ccc(F)cc1F)N(CCCCCSc1nc(-c2ccccc2)c(-c2ccccc2)[nH]1)CCCCc1ccccc1 | 7.30 |  |
| CCCCCCCN(CC(C)(C)CCSc1nc(-c2ccccc2)c(-c2ccccc2)[nH]1)C(=O)Nc1ccc(F)cc1F | 7.15 |  |
| CCCCCCCN(CCCCCSc1nc(-c2ccccc2)c(-c2ccccc2)[nH]1)C(=O)c1ccc(F)cc1F | 7.22 |  |
| CCCCCCCN(CCCCCCCCSc1nc(-c2ccccc2)c(-c2ccccc2)[nH]1)C(=O)Nc1ccc(F)cc1F | 8.10 | Serum cholesterol (Mesocricetus auratus [3]): 271 mg % |
| CCCCCCCN(CCCCCSc1nc(-c2ccccc2)c(-c2ccccc2)[nH]1)C(=O)Nc1c(C(C)C)cccc1C(C)C | 6.64 |  |
| CCCCCCCN(CCCCCSc1nc(-c2ccccc2)c(-c2ccccc2)n1C)C(=O)Nc1ccc(F)cc1F | 5.44 |  |
| CCCCCCCN(CCCCC[S+]([O-])c1nc(-c2ccccc2)c(-c2ccccc2)[nH]1)C(=O)Nc1ccc(F)cc1F (stereo not drawn) | 8.10 | AHV (Cricetinae gen. sp.): 49%; Serum cholesterol (Mesocricetus auratus [2]): 278 mg % |
| O=C(Nc1ccc(F)cc1F)N(CCCCCSc1nc(-c2ccccc2)c(-c2ccccc2)[nH]1)CCc1ccccc1 | 6.77 |  |
| CCCCCCCN(CCSc1nc(-c2ccccc2)c(-c2ccccc2)[nH]1)C(=O)Nc1ccc(F)cc1F | 7.15 |  |
| CCCCCCCN(CCCCCSc1nc(-c2ccccc2)c(-c2ccccc2)[nH]1)/C(S)=N\c1ccc(F)cc1F | 7.24 |  |
| CCCCCCCN(CCCCCSc1nc(-c2ccccc2)c(-c2ccccc2)[nH]1)C(=O)c1ccccc1 | 7.30 |  |
| CC(C)c1cccc(C(C)C)c1NC(=O)NCCCCCSc1nc(-c2ccccc2)c(-c2ccccc2)[nH]1 | 6.29 |  |
| CC(C)NC(=O)N(CCCCCSc1nc(-c2ccccc2)c(-c2ccccc2)[nH]1)c1ccccc1 | 7.10 |  |
| CCCCCCCCNC(=O)N(CCCCCSc1nc(-c2ccccc2)c(-c2ccccc2)[nH]1)Cc1ccccc1 | 6.82 |  |
| CCCCCCCN(CCCCCSc1nc(-c2ccccc2)c(-c2ccccc2)[nH]1)C(=O)Nc1ccc(F)cc1F [LECIMIBIDE] |  | Serum cholesterol (Mesocricetus auratus [4]): 205 mg %; Serum cholesterol (Mesocricetus auratus [5]): 253 mg %; AHV (Cricetinae gen. sp.): 59% and 61% |
| CCCCCCCN(CCCCCSc1nc(-c2ccccc2)c(-c2ccccc2)[nH]1)C(=O)NC(C)C | 7.70 |  |
| CCCCCCCN(CCCCCNc1nc(-c2ccccc2)c(-c2ccccc2)[nH]1)C(=O)Nc1ccc(F)cc1F | 5.46 |  |
| CC(C)NC(=O)N(CCCCCSc1nc(-c2ccccc2)c(-c2ccccc2)[nH]1)c1ccc(F)cc1F | 7.40 |  |
| CCCCCCCN(CCCCCSc1nc(-c2ccccc2)c(-c2ccccc2)[nH]1)/C(S)=N\c1c(F)cc(F)cc1F | 7.52 |  |
| CCCCCCCN(CCCCCSc1nc(-c2ccccc2)cn1-c1ccccc1)C(=O)Nc1ccc(F)cc1F | 4.38 |  |
| CCCCCCCN(Cc1ccc(CSc2nc(-c3ccccc3)c(-c3ccccc3)[nH]2)cc1)C(=O)Nc1ccc(F)cc1F | 6.70 |  |
| CCCCCCCN(CCCCCSc1nc(-c2ccccc2)c(-c2ccccc2)[nH]1)C(=O)NCCC | 8.00 | AHV (Cricetinae gen. sp.): 74%; Serum cholesterol (Mesocricetus auratus [2]): 199 mg % |
| CCCCCCCN(CCCCCCc1nc(-c2ccccc2)c(-c2ccccc2)[nH]1)C(=O)Nc1ccc(F)cc1F | 6.55 |  |
| O=C(Nc1ccc(F)cc1F)N(CCCCCSc1nc(-c2ccccc2)c(-c2ccccc2)[nH]1)CCCc1ccccc1 | 7.52 |  |
| CCCCCCCN(Cc1ccccc1CSc1nc(-c2ccccc2)c(-c2ccccc2)[nH]1)C(=O)Nc1ccc(F)cc1F | 5.44 |  |
| CCCCCCCN(CCCCCSc1nc(-c2ccccc2)c(-c2ccccc2)[nH]1)C(N)=Nc1ccccc1 | 5.50 |  |
